Source: PubChem
VLA-4 inh: inhibition in human VLA-4 binding assay, primary screen, VLA-4 allosteric modulator project, MLPCN library, flow cytometry, VLA-4 expressing cells; ligand binding flow cytometry; Integrin alpha-4 (Homo sapiens), P13612; inhibition, % (about 7 µM as worked out from the volumes in the protocol); AID 2557, 2010; 330,000 tested, 0.2% active; in the data active = inhibition above about 50%
NR1D1 modulator: modulators of Rev-erb alpha DNA binding, primary screen, biochemical, FITC-DNA, fluorescence polarization, uHTS | Nuclear receptor subfamily 1 group D member 1 (Homo sapiens), P20393 | Rev-erbα–FITC-DNA binding, 90 min | activity, % at 10 µM | 370,000 tested, 0.79% active | AID 1259318, 2017;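 active = activity above about 14%, limit read from the data; passing the limit was not always enough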
Target sequence (P20393 whole entry, looked up): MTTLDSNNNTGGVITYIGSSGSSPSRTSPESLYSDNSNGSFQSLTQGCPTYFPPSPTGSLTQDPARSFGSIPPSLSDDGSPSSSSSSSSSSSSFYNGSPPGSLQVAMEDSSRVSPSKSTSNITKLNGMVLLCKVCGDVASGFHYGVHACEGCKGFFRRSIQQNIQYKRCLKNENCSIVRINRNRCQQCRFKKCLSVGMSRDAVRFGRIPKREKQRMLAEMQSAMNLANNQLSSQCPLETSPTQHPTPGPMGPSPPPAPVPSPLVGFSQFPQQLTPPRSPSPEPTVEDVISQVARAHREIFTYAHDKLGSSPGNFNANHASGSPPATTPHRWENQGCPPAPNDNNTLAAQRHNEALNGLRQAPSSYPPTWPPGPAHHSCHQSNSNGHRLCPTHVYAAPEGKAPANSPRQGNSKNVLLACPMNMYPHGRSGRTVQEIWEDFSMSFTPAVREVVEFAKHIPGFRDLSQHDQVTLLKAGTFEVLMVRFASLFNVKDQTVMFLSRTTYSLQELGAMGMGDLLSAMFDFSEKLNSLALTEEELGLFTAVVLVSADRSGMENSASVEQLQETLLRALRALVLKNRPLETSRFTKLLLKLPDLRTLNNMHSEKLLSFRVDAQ
PG9 binder: binders of HIV-1 gp120 antibody PG9, primary screen, biochemical, TR-FRET; 360,000 tested, 0.43% active; inhibition, % at 6.7 µM; HIV-1 gp120 / PG9 antibody interaction; TR-FRET gp120-PG9 antibody binding; AID 624416, 2012; in the data active = inhibition above about 8.5%
NR2E3 ag-1: inhibitors of NR2E3-RetCOR corepressor binding, primary screen, NR2E3 agonist project, biochemical, TR-FRET, GST-NR2E3, biotin-RetCOR; Photoreceptor-specific nuclear receptor (Homo sapiens), Q9Y5X4; 1536-well; inhibition of corepressor binding, % at 4.78 µM; 320,000 tested, 0.12% active; AID 2300, 2010;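 active = percent inhibition above the cutoff of mean plus 3 SD of all tested compounds, set per screening campaign, cut at about 20% in these data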
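system = GST-tagged NR2E3 plus biotinylated RetCOR corepressor | input = 1.35 nM GST-NR2E3 | also added = 7 nM biotin-RetCOR | schedule = 5 h incubation at 4 °C | measured by = TR-FRET with europium anti-GST and streptavidin-D2, 340 nm excitation | read-out = percent loss of FRET ratio relative to control wells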
NR2E3 ag-2: NR2E3 agonists in two-hybrid cells, primary screen, cell-based, luminescence, CHO-S, Gal4-NCOR/VP16-NR2E3 | inhibition of corepressor binding, % at 3.98 µM | 360,000 tested, 0.35% active | luciferase | Photoreceptor-specific nuclear receptor (Homo sapiens), Q9Y5X4;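 active = inhibition above the mean of all tested compounds plus 3 SD, cut at about 70% in these data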;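 note: higher means lower luciferase signal from less NR2E3 corepressor binding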
NR2E3 ag confirm: NR2E3 agonist confirmation in cells, cell-based, luminescence, CHO-S two-hybrid | 2,300 tested, 51% active | shares compounds with NR2E3 ag-2 | AID 624378, 2012 | CHO-S mammalian two-hybrid NR2E3-NCOR, luciferase luminescence | inhibition, % at 3.98 µM;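 active = average inhibition above a cutoff equal to the mean inhibition of all tested compounds plus one SD, cut at about 70% in these data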
GAL4-VP16 luc: GAL4-VP16 reporter modulators, confirmation, counter-screen for NR2E3 agonist project, cell-based, luminescence, CHO-S, high throughput; inhibition, % at 3.98 µM; AID 624379, 2012; 2,300 tested, 29% active; CHO-S GAL4-VP16 luciferase reporter; shares compounds with NR2E3 ag-2;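 active = mean inhibition above a cutoff equal to the average over all tested compounds plus one standard deviation, cut at about 70% in these data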;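 note: luciferase from a UAS reporter driven by GAL4-VP16 transactivation; higher means less reporter light so more repression of VP16 activity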
Numbers stand for hits. Sampled rows, rich in hits. Any-hit rate of the full collection: about 1.6%.

How did CSc1nc2ccc(S(=O)(=O)N3CCCCC3)cc2s1 do in these assays?
VLA-4 inh: inactive; NR1D1 modulator: inactive; PG9 binder: inactive; NR2E3 ag-1: inactive; NR2E3 ag-2: inactive

Results for O=C(OC12CCCN(C1)/C(=C/c1ccc(Cl)cc1)C2)c1ccccc1 (centres undefined) ?
NR1D1 modulator: inactive

What do the screens show for `COc1ccc(-c2nc(CSCC(=O)NCC3CCCO3)c(C)o2)cc1OC` (centres undefined)?
VLA-4 inh: inactive; NR1D1 modulator: inactive; PG9 binder: inactive; NR2E3 ag-1: inactive; NR2E3 ag-2: inactive

What do the screens show for `COc1ccc(C(=O)CSc2nnc(-c3ccc(S(=O)(=O)N4CCOCC4)cc3)o2)cc1`?
VLA-4 inh: inactive; NR1D1 modulator: inactive; PG9 binder: inactive; NR2E3 ag-1: inactive; NR2E3 ag-2: inactive

What do the screens show for `Cc1cc(C)nc(Nc2nc(C(N)CCc3ccccc3)cs2)n1` (centres undefined)?
NR1D1 modulator: inactive; PG9 binder: inactive; NR2E3 ag-2: inactive

Results for CCOCCCNc1nc(C(F)(F)F)nc2c1nnn2Cc1ccccc1Cl ?
VLA-4 inh: inactive; NR1D1 modulator: inactive; PG9 binder: inactive; NR2E3 ag-1: inactive; NR2E3 ag-2: inactive

What do the screens show for `Cc1ccn2c(NC3CCCC3)c(-c3ccccn3)nc2c1`?
VLA-4 inh: inactive; NR1D1 modulator: inactive; PG9 binder: inactive; NR2E3 ag-1: inactive; NR2E3 ag-2: inactive; NR2E3 ag confirm: inactive; GAL4-VP16 luc: inactive

Results for CSc1nc2ccc(S(=O)(=O)NC3CCCCC3)cc2s1 ?
VLA-4 inh: inactive; NR1D1 modulator: inactive; PG9 binder: inactive; NR2E3 ag-1: inactive; NR2E3 ag-2: inactive; NR2E3 ag confirm: inactive; GAL4-VP16 luc: inactive

Results for CCOC(=O)C1=C(C)NC(=O)NC1c1ccc2c(c1)OCO2 (centres undefined) ?
VLA-4 inh: inactive; NR1D1 modulator: inactive; PG9 binder: inactive; NR2E3 ag-1: inactive; NR2E3 ag-2: inactive

How did O=C(O)CSCC(=O)Nc1ccc(C2CCCCC2)cc1 do in these assays?
VLA-4 inh: inactive; NR1D1 modulator: inactive; PG9 binder: inactive; NR2E3 ag-1: inactive; NR2E3 ag-2: 72; NR2E3 ag confirm: inactive; GAL4-VP16 luc: inactive

How did CCOC(=O)[C@]12CCCCC/C=C\1N(CCc1ccc(Cl)cc1)C(=O)[C@H]2CC(=O)NCC12CC3CC(CC(C3)C1)C2 do in these assays?
NR1D1 modulator: inactive

What do the screens show for `COc1cc(OC)cc(-c2cc3nc(C)c(CCC(=O)O)c(C)n3n2)c1`?
VLA-4 inh: inactive; NR1D1 modulator: inactive; PG9 binder: inactive; NR2E3 ag-1: inactive; NR2E3 ag-2: inactive; NR2E3 ag confirm: inactive; GAL4-VP16 luc: inactive

How did O=c1c2ccccc2sc2ccc(C#CC3(O)CCCCC3)cc12 do in these assays?
VLA-4 inh: inactive; NR1D1 modulator: inactive; PG9 binder: inactive; NR2E3 ag-1: inactive; NR2E3 ag-2: 98.5; NR2E3 ag confirm: 85.5; GAL4-VP16 luc: 73.4

Results for Cc1ccc(S(=O)(=O)/N=C2\C=C(Nc3ccc(O)cc3)C(=O)c3ccccc32)cc1 ?
VLA-4 inh: inactive; NR2E3 ag-2: 102; NR2E3 ag confirm: 100; GAL4-VP16 luc: 99

What do the screens show for `C#Cc1cccc(Nc2nc(NCc3ccccc3OC)nc3ccsc23)c1`?
NR1D1 modulator: inactive; PG9 binder: inactive; NR2E3 ag-2: inactive; NR2E3 ag confirm: 92; GAL4-VP16 luc: 75

What do the screens show for `O=c1[nH]nc(Cc2ccc(Cl)cc2)c2ccccc12`?
VLA-4 inh: inactive; NR1D1 modulator: inactive; PG9 binder: inactive; NR2E3 ag-1: inactive; NR2E3 ag-2: inactive

Results for COc1ccc(NC(=O)NC2(C(=O)N3CCOCC3)CCCCC2)cc1 ?
VLA-4 inh: inactive; NR1D1 modulator: inactive; PG9 binder: inactive; NR2E3 ag-1: inactive; NR2E3 ag-2: inactive

What do the screens show for `Cc1ccnc(NC(=O)Cc2ccc(-c3ccccc3)cc2)c1`?
VLA-4 inh: inactive; NR1D1 modulator: inactive; PG9 binder: inactive; NR2E3 ag-1: inactive; NR2E3 ag-2: 92.6; NR2E3 ag confirm: 97.9; GAL4-VP16 luc: inactive

What do the screens show for `CC(=O)c1sc(C(C)(C)C)cc1NC(=O)/C=C/C(=O)O`?
VLA-4 inh: inactive; NR1D1 modulator: inactive; PG9 binder: inactive; NR2E3 ag-1: inactive; NR2E3 ag-2: inactive

Results for Cc1nc(N2CCN(c3ccccn3)CC2)c2c(C)c(C(=O)Nc3ccc(Cl)cc3)sc2n1 ?
VLA-4 inh: inactive; NR1D1 modulator: inactive; PG9 binder: inactive; NR2E3 ag-1: inactive; NR2E3 ag-2: inactive

How did Cc1c(C(=O)Nc2ccc3c(c2)OCCO3)sc2nc(-c3ccccc3)cn12 do in these assays?
VLA-4 inh: inactive; NR1D1 modulator: inactive; PG9 binder: inactive; NR2E3 ag-1: inactive; NR2E3 ag-2: inactive; NR2E3 ag confirm: inactive; GAL4-VP16 luc: inactive

What do the screens show for `O=C(Cn1nc(-c2ccccc2)c2ccccc21)Oc1ccccc1`?
NR1D1 modulator: inactive

Results for COC(=O)c1ccc(Cl)c(NC(=O)c2cccc([N+](=O)[O-])c2C)c1 ?
VLA-4 inh: inactive; NR1D1 modulator: inactive; PG9 binder: inactive; NR2E3 ag-1: inactive; NR2E3 ag-2: inactive

Results for CCCN1CCN(C(=O)c2cc(COc3ccc4ncccc4c3)on2)CC1 ?
VLA-4 inh: inactive; NR1D1 modulator: inactive; PG9 binder: inactive; NR2E3 ag-1: inactive; NR2E3 ag-2: inactive; NR2E3 ag confirm: inactive; GAL4-VP16 luc: inactive

Results for CCOC(=O)C1(Cc2ccc(Cl)cc2)CCN(C(C)Cc2ccc(O)c(OC)c2)CC1 (centres undefined) ?
VLA-4 inh: inactive; NR1D1 modulator: inactive; PG9 binder: inactive; NR2E3 ag-1: inactive; NR2E3 ag-2: inactive; NR2E3 ag confirm: 85.9; GAL4-VP16 luc: 74.9

How did O=C(Cc1ccc(-c2ccccc2)cc1)Nc1ccccn1 do in these assays?
VLA-4 inh: inactive; NR1D1 modulator: inactive; PG9 binder: inactive; NR2E3 ag-1: inactive; NR2E3 ag-2: 72.3; NR2E3 ag confirm: inactive; GAL4-VP16 luc: inactive

Results for NC(=O)NC(=O)COC(=O)c1sc2ccccc2c1Cl ?
VLA-4 inh: inactive; NR1D1 modulator: inactive; PG9 binder: inactive; NR2E3 ag-1: inactive; NR2E3 ag-2: inactive

What do the screens show for `O=C(/C=C(\Nc1ccc(F)cc1)c1ccccc1)c1ccccc1`?
NR1D1 modulator: inactive; PG9 binder: inactive

Results for Cc1ccccc1Cn1nnc(C(=O)Nc2cccc(C)c2C)c1N ?
VLA-4 inh: inactive; NR1D1 modulator: inactive; PG9 binder: inactive; NR2E3 ag-1: inactive; NR2E3 ag-2: inactive; NR2E3 ag confirm: 86.8; GAL4-VP16 luc: inactive

How did Cn1c(=O)c2c(nc(NCc3ccco3)n2C)n(C)c1=O do in these assays?
VLA-4 inh: inactive; NR1D1 modulator: inactive; PG9 binder: inactive; NR2E3 ag-1: inactive; NR2E3 ag-2: inactive

How did COC(=O)Cn1c(=NC(=O)c2cc(-c3cccs3)nc3ccccc23)sc2cc(S(N)(=O)=O)ccc21 do in these assays?
VLA-4 inh: inactive; NR1D1 modulator: inactive; PG9 binder: inactive; NR2E3 ag-1: inactive; NR2E3 ag-2: inactive

Results for CNC(=S)N(Cc1ccc(OC)cc1)C1CC(=O)N(c2ccc(OC)cc2)C1=O (centres undefined) ?
VLA-4 inh: inactive; NR1D1 modulator: inactive; PG9 binder: inactive; NR2E3 ag-1: inactive; NR2E3 ag-2: inactive

How did CC(C)N(Cc1nccn1C)C(=O)c1cc(COc2ccc3ncccc3c2)on1 do in these assays?
VLA-4 inh: inactive; NR1D1 modulator: inactive; PG9 binder: inactive; NR2E3 ag-1: inactive; NR2E3 ag-2: inactive
